# Bioassay records (PubChem BioAssay)
# Compounds with a hit are over-represented: about 2.3% of the library has one in this group of screens.
# Fam108B inh = mouse Fam108B serine hydrolase inhibitors, primary screen, counter-screen for RBBP9 inhibitor project, biochemical, fluorescence polarization; recombinant Fam108B, FP-Rh probe fluorescence polarization; inhibition, % at 9.51 µM; 300,000 compounds, 0.33% hits;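 active = inhibition above the screen mean inhibition plus 3 SD, computed separately per campaign, cut at about 18% in these data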;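 note: inhibitors lower polarization as less probe binds the enzyme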
# GSTO1 inh = inhibitors of recombinant GSTO1, primary screen, counter-screen for RBBP9 inhibitor project, biochemical, fluorescence polarization; activity-based probe fluorescence polarization; 300,000 compounds, 1.1% hits; AID 1974, 2009; inhibition, % at 5.96 µM;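 active = inhibition above the campaign mean inhibition plus 3 SD, cut at about 35% in these data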
# PRMT1 FP inh = PRMT1 methyltransferase inhibitors, primary screen, biochemical, fluorescence polarization; Protein arginine N-methyltransferase 1 (Homo sapiens), Q99873; 370,000 compounds, 1.3% hits; recombinant PRMT1, activity-based probe fluorescence polarization; inhibition, % at 2.79 µM;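 active = inhibition above about 21% made by adding two undisclosed values, limit read from the data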
# PME-1 inh = PME-1 inhibitors via competitive probe labeling, primary screen, biochemical, fluorescence polarization, FP-Rh probe, HTS. inhibition, % at 5.9 µM. 320,000 compounds, 0.53% hits. recombinant PME-1. Protein phosphatase methylesterase 1 (Homo sapiens), Q9Y570;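 active = inhibition above the campaign mean of all compounds plus 3 SD, cut at about 26% in these data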;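 note: competitive labeling of PME-1 active site by serine hydrolase directed probe; inhibitors block probe labeling so polarization falls and inhibition rises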
# RBBP9 inh = human RBBP9 inhibitors, primary screen, biochemical, fluorescence polarization, FP-Rh probe, HTS; recombinant RBBP9; 220,000 compounds, 0.2% hits; inhibition, % at 7.94 µM; AID 1515, 2009;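 active = inhibition above the campaign mean of all tested compounds plus 3 SD, cut at about 14% in these data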
#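 Test system – recombinant human RBBP9 · Input – RBBP9 2.5 µM in dispensing solution, pre-mixing · Medium – Tris buffer pH 8.0, NaCl, Pluronic · Schedule – preincubation 30 min plus labeling 45 min at 25 °C · Measured by – fluorescence polarization · Measure – % inhibition · Controls – DMSO and no-protein wells · Replicates – one well per compound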
# PAD4 inh = human PAD4 inhibitors, primary screen, biochemical, fluorescence polarization, 1536-well format; AID 485272, 2010; 330,000 compounds, 0.41% hits; recombinant PAD4, RCA probe fluorescence polarization; Protein-arginine deiminase type-4 (Homo sapiens), Q9UM07; inhibition, % at 6.36 µM;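 active = percent inhibition above a cutoff equal to the mean of all tested compounds plus 3 SD, cut at about 15% in these data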
# Target sequence (Q9UM07 whole entry, looked up): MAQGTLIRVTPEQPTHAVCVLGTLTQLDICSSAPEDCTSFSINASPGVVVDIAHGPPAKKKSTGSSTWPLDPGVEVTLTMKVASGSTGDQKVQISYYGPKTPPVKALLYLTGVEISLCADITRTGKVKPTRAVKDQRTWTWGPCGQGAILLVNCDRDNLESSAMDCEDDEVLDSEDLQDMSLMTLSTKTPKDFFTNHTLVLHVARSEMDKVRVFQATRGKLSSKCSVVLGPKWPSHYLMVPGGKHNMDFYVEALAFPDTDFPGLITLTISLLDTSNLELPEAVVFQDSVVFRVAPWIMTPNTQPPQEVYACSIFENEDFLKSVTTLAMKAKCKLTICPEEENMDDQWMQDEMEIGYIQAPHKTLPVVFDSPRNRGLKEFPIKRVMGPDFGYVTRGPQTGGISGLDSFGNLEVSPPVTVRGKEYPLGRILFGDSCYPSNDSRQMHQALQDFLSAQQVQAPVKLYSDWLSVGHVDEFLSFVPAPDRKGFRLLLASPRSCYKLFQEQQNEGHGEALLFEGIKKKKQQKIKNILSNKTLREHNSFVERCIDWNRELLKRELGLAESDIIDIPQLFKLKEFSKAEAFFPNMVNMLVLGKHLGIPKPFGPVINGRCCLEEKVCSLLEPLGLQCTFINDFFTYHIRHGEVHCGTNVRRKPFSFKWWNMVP
# PRMT1 inh conf = PRMT1 methyltransferase inhibitors, confirmation, biochemical, fluorescence polarization, triplicate; shares compounds with PRMT1 FP inh; recombinant His-PRMT1, activity-based probe fluorescence polarization; inhibition, % at 2.79 µM; 3,300 compounds, 42% hits;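 active = mean inhibition across replicates above the hit cutoff derived for the earlier primary screen, cut at about 22% in these data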
# Numbers stand for hits; . = inactive; / = not tested or not shown.
SMILES,Fam108B inh,GSTO1 inh,PRMT1 FP inh,PME-1 inh,RBBP9 inh,PAD4 inh,PRMT1 inh conf
c1ccc(CN2CCC3(CC2)Nc2ccccc2CO3)cc1,.,.,.,.,.,.,/
Cc1ccc(S(=O)(=O)/N=C2/NC(=O)/C(=C/c3ccncc3)S2)cc1,.,.,.,.,.,.,/
CCOc1ccccc1CNC(=O)C(C)n1nc(C)c2c(C)n(-c3ccccc3)nc2c1=O (stereo not drawn),.,.,.,.,/,.,/
Cc1ccccc1NC(=O)c1sc2nc(N3CCOCC3)c3c(c2c1N)CCCC3,.,.,42,.,/,.,41
CN1C(=CC=C2C=C(I)C(=O)C(I)=C2)C(C)(C)c2ccccc21,/,/,.,/,.,/,/
CC1=C(C(=O)Nc2ccccc2)C2(CCCCC2)C(C#N)=C(S)N1,.,.,26,.,.,.,25
CCOc1ccc(S(=O)(=O)Nc2cc(SCC(=O)O)c(O)c3ccccc23)cc1,/,/,65.3,/,/,/,92.8
Cc1[nH][nH]c(=O)c1C(c1ccc(-c2ccc(C(=O)O)cc2)o1)c1c(C)[nH][nH]c1=O,/,/,.,/,.,/,/
O=C1CC(Nc2ccccc2)C(=O)N1c1ccc(N2CCOCC2)cc1 (stereo not drawn),.,.,.,.,.,.,/
[S-]c1nnc(-c2ccc(Br)cc2)n1-c1ccccc1.[Zn+2],.,.,.,.,/,.,/
c1coc(-c2cc3nc(NCc4ccc5c(c4)OCO5)ccn3n2)c1,/,/,32,/,/,/,.
CCCCOc1ccc(C(=O)NCC2(c3ccccc3)CCOCC2)cc1,.,.,.,.,.,.,/
COC(=O)CC1C(=O)NCCN1C(=O)CSc1nc2ccccc2s1 (stereo not drawn),.,.,36.4,.,.,.,36.9
CN(C)c1ccc(CNC23CC4CC(CC(C4)C2)C3)cc1,/,/,/,/,.,/,/
COC(=O)C1CSC2c3ccccc3C(=O)N12 (stereo not drawn),.,.,32,.,/,.,.
COC(=O)c1c[nH]n2c(=O)cc(C)nc12,.,.,.,.,.,.,/
O=S1(=O)c2ccc(N3CCSCC3)cc2Oc2ccccc2CN1Cc1cn(Cc2ccccc2C(F)(F)F)nn1,/,/,.,/,/,/,/
O=C(/C=C/c1ccccc1)CCN1CCCCC1,/,/,25,/,/,/,50
O=C(O)CCCCCNC(=O)Nc1ccc2c(c1)OCCO2,.,.,.,.,.,.,/
O=C1CCCN1CCC1CCN(C2CC(=O)N(c3ccc(F)cc3)C2=O)CC1 (stereo not drawn),.,.,48,.,.,.,.
Cc1snc(SCC(=O)c2ccc([N+](=O)[O-])cc2)c1C#N,/,/,47,/,.,/,53
O=C(c1ccoc1)N1CCN(c2cc(-c3ccco3)nc3cc(-c4ccco4)nn23)CC1,/,/,34,/,/,/,.
Cc1cccc(C=Nc2ccc3c4c(cccc24)CC3)c1O,.,.,36.2,.,.,.,.
CCn1nc(C)cc1-c1nnc(Sc2ncc([N+](=O)[O-])s2)n1C,.,.,55,.,/,.,63
COc1ccc(-c2noc3c2-c2nc(-c4ccccc4C)sc2CC3)cc1,.,.,.,.,/,.,/
O=C1C=C(N2CCOCC2)c2cccc3cccc1c23,/,/,102.3,/,/,/,.
COc1cccc(/C=C2\SC(=O)N(CCC(=O)N3CCC(C(=O)O)CC3)C2=O)c1,.,.,30.4,.,/,.,.
